Results taken from ChEMBL document CHEMBL4325922, “Restoring Let-7 microRNA Biogenesis Using a Small-Molecule Inhibitor of the Protein-RNA Interaction” (ACS Med Chem Lett, 2018).
Values belong to the compound of their own block, whether it stands above or below them. Calls of active or inactive are those of the source. The rule behind the calls is not given here.

Columns and labels:
[1] = molecular target: T1, Protein lin-28 homolog A/B (Homo sapiens) (UniProt Q6ZN17+Q9H9Z2); assay: Inhibition of Lin28a/Lin28b in human paclitaxel-resistant JAR cells assessed as reduction in IMP1 expression at 40 uM measured after 24 hrs by Western blot analysis
[2] = molecular target: T1, Protein lin-28 homolog A/B (Homo sapiens); assay: Inhibition of Lin28a/Lin28b in human paclitaxel-resistant JAR cells assessed as potentiation of paclitaxel induced cytotoxicity at 40 uM pretreated for 30 hrs followed by paclitaxel addition and measured after 72 hrs by WTS assay
Summary of the method: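 Paclitaxel-resistant JAR persister cells, enriched by cytotoxic paclitaxel exposure and regrowth without drug. Cells pretreated 30 h with compound, then given paclitaxel for 72 h without compound; WST viability used to derive the paclitaxel IC50.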

[3] = molecular target: T1, Protein lin-28 homolog A/B (Homo sapiens); assay: Inhibition of Lin28a/Lin28b in human paclitaxel-resistant JAR cells assessed as reduction in MDR1 expression at 40 uM measured after 30 hrs by Western blot analysis
Protein lin-28 homolog A = molecular target: T2, Protein lin-28 homolog A (Homo sapiens, UniProt Q9H9Z2); assay: Inhibition of Cy5-preE-let-7g binding to recombinant human N-terminal His6-tagged Lin28a expressed in Escherichia coli Rosetta2 (DE3) pLysS measured after 30 to 60 mins by electrophoretic mobility shift assay
T2 sequence (Q9H9Z2 whole entry): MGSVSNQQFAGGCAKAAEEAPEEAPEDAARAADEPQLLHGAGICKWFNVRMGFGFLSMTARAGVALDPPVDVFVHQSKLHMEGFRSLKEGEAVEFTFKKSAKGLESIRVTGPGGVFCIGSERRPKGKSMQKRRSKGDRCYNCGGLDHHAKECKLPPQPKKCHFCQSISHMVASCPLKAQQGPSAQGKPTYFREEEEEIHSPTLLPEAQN

[4] = molecular target: T3, Protein lin-28 homolog A (Homo sapiens) (UniProt Q9H9Z2); assay: Inhibition of Cy5-preE-let-7g binding to recombinant human N-terminal His6-tagged Lin28a expressed in Escherichia coli Rosetta2 (DE3) pLysS at 15 uM measured after 30 to 60 mins by electrophoretic mobility shift assay relative to control
T3 sequence (whole entry): T2 sequence (Q9H9Z2 whole entry)

[5] = molecular target: T1, Protein lin-28 homolog A/B (Homo sapiens); assay: Inhibition of Lin28a/Lin28b in human JAR cells assessed as reduction in HMGA2 expression at 5 to 10 uM after 24 hrs by Western blot analysis; format: cell-based
Summary of the method: (§1)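 Endogenous let-7 target proteins (HMGA2, IMP1, Ras, Lin28a) detected by Western blot in JAR or PA-1 cells after 24 h compound treatment.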

[6] = molecular target: T1, Protein lin-28 homolog A/B (Homo sapiens); assay: Inhibition of Lin28a/Lin28b in human JAR cells assessed as reduction in IMP1 expression at 5 to 10 uM after 24 hrs by Western blot analysis; format: cell-based; summary of the method: as §1
[7] = molecular target: T1, Protein lin-28 homolog A/B (Homo sapiens); assay: Inhibition of Lin28a/Lin28b in human JAR cells assessed as increase in mature let-7g level at 5 to 10 uM after 20 hrs by TRIzol dye based qRT-PCR analysis; format: cell-based
Summary of the method: (§2)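 JAR cells (express Lin28a and Lin28b) exposed to compound for 20 h; miRNA levels quantified with U6 snRNA as endogenous control; three or more biological replicates, standard deviation, paired two-tailed t test.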

[8] = molecular target: T1, Protein lin-28 homolog A/B (Homo sapiens); assay: Inhibition of Lin28a/Lin28b in human JAR cells assessed as increase in mature let-7a level at 5 to 10 uM after 20 hrs by TRIzol dye based qRT-PCR analysis; format: cell-based; summary of the method: as §2
[9] = molecular target: T1, Protein lin-28 homolog A/B (Homo sapiens); assay: Inhibition of Lin28a/Lin28b in human JAR cells assessed as reduction in Lin28a expression at 5 to 10 uM after 24 hrs by Western blot analysis; format: cell-based; summary of the method: as §1
[10] = molecular target: T1, Protein lin-28 homolog A/B (Homo sapiens); assay: Inhibition of Lin28a/Lin28b in human JAR cells assessed as reduction in Ras expression at 5 to 10 uM after 24 hrs by Western blot analysis; format: cell-based; summary of the method: as §1

T1 sequence (Q6ZN17 whole entry, looked up, one chain of several): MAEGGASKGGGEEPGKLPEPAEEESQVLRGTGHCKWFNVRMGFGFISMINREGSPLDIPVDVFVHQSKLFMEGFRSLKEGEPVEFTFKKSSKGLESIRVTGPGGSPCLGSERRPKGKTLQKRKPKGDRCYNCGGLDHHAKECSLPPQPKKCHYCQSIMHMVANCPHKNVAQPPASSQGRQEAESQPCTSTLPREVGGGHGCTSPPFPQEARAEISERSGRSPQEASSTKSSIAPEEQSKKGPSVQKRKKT

- inhibition [1]: Active
- inhibition [3]: Active
SMILES: CC1(C)Oc2cc(N3CCN(C(=O)OCc4ccccc4)CC3)c([N+](=O)[O-])cc2-c2c1cnn2-c1ccc(C(=O)O)cc1
- inhibition [2]: Active

- IC50 (Protein lin-28 homolog A): 11 µM
SMILES: NC(=O)c1c(Nc2ccc(Cl)cc2Cl)[nH]c2c(Cl)c(Cl)ccc2c1=O

- inhibition [4]: 40%
SMILES: NC(=O)c1c(Nc2ccc(F)cc2)[nH]c2c(Cl)ccc(Cl)c2c1=O

- inhibition [5]: inactive
- inhibition [6]: inactive
- inhibition [4]: 14%
- Activity [7]: Active
- Activity [8]: Active
- inhibition [9]: inactive
- inhibition [10]: inactive
SMILES: COc1cccc(Nc2[nH]c3c(Cl)ccc(Cl)c3c(=O)c2C(N)=O)c1
